Values after ≈ are worked out from the molar mass of the structure shown.
Columns and labels:
Escherichia coli [1] = test: Antibacterial activity against extended-spectrum beta-lactamase producing Escherichia coli isolate 106342 after 18 hrs in presence of BPL by CLSI broth microdilution method; format: functional; conditions: isolate 106342, 18 h
In short: (§1)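 CLSI broth microdilution against clinical isolates (ESBL E. coli, KPC-2 MDR K. pneumoniae, IMP-4 MDR P. aeruginosa; five per species). Iron limitation: Mueller-Hinton broth supplemented with 16 mg/liter 2,2'-bipyridyl to complex iron and induce iron uptake systems. Read-out: MIC.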

Escherichia coli [2] = test: Antibacterial activity against extended-spectrum beta-lactamase producing Escherichia coli isolate 212648 after 18 hrs by CLSI broth microdilution method; format: functional; conditions: isolate 212648, 18 h
Klebsiella pneumoniae [3] = test: Antibacterial activity against KPC-2 producing Klebsiella pneumoniae isolate 212423 after 18 hrs in presence of BPL by CLSI broth microdilution method; format: functional; conditions: isolate 212423, 18 h; in short: as §1
Klebsiella pneumoniae [4] = test: Antibacterial activity against KPC-2 producing Klebsiella pneumoniae isolate 209632 after 18 hrs in presence of BPL by CLSI broth microdilution method; format: functional; conditions: isolate 209632, 18 h; in short: as §1
Pseudomonas aeruginosa [5] = test: Antibacterial activity against IMP-4 producing Pseudomonas aeruginosa isolate 212886 after 18 hrs in presence of BPL by CLSI broth microdilution method; format: functional; conditions: isolate 212886, 18 h; in short: as §1
Pseudomonas aeruginosa [6] = test: Selectivity index, ratio of MIC for against IMP-4 producing Pseudomonas aeruginosa isolate 208247 to MIC for against IMP-4 producing Pseudomonas aeruginosa isolate 208247 in presence of BPL; format: functional
Pseudomonas aeruginosa [7] = test: Antibacterial activity against IMP-4 producing Pseudomonas aeruginosa isolate 209471 after 18 hrs in presence of BPL by CLSI broth microdilution method; format: functional; conditions: isolate 209471, 18 h; in short: as §1
Escherichia coli [8] = test: Selectivity index, ratio of MIC for against extended-spectrum beta-lactamase producing Escherichia coli isolate 106342 to MIC for extended-spectrum beta-lactamase producing Escherichia coli isolate 106342 in presence of BPL; format: functional
Escherichia coli [9] = test: Selectivity index, ratio of MIC for against extended-spectrum beta-lactamase producing Escherichia coli isolate 212648 to MIC for extended-spectrum beta-lactamase producing Escherichia coli isolate 212648 in presence of BPL; format: functional
Klebsiella pneumoniae [10] = test: Antibacterial activity against KPC-2 producing Klebsiella pneumoniae isolate 212229 after 18 hrs by CLSI broth microdilution method; format: functional; conditions: isolate 212229, 18 h
Pseudomonas aeruginosa [11] = test: Selectivity index, ratio of MIC for against IMP-4 producing Pseudomonas aeruginosa isolate 209471 to MIC for against IMP-4 producing Pseudomonas aeruginosa isolate 209471 in presence of BPL; format: functional
Pseudomonas aeruginosa [12] = test: Antibacterial activity against IMP-4 producing Pseudomonas aeruginosa isolate 209321 after 18 hrs by CLSI broth microdilution method; format: functional; conditions: isolate 209321, 18 h
Pseudomonas aeruginosa [13] = test: Antibacterial activity against IMP-4 producing Pseudomonas aeruginosa isolate 212886 after 18 hrs by CLSI broth microdilution method; format: functional; conditions: isolate 212886, 18 h
Escherichia coli [14] = test: Antibacterial activity against Escherichia coli isolate 210737 after 18 hrs by CLSI broth microdilution method; format: functional; conditions: isolate 210737, 18 h
Escherichia coli [15] = test: Antibacterial activity against extended-spectrum beta-lactamase producing Escherichia coli isolate 208687 after 18 hrs in presence of BPL by CLSI broth microdilution method; format: functional; conditions: isolate 208687, 18 h; in short: as §1
Klebsiella pneumoniae [16] = test: Antibacterial activity against KPC-2 producing Klebsiella pneumoniae isolate 212232 after 18 hrs in presence of BPL by CLSI broth microdilution method; format: functional; conditions: isolate 212232, 18 h; in short: as §1
Klebsiella pneumoniae [17] = test: Antibacterial activity against KPC-2 producing Klebsiella pneumoniae isolate 209735 after 18 hrs by CLSI broth microdilution method; format: functional; conditions: isolate 209735, 18 h
[18] = Elimination half life in mouse liver microsomes at 0.1 uM pre-incubated with compound followed by NADPH addition and measured after 60 mins by LC-MS/MS analysis; format: ADME, microsome; conditions: read-out: beta t1/2
[19] = Intrinsic clearance in mouse liver microsomes assessed per g protein at 0.1 uM pre-incubated with compound followed by NADPH addition and measured after 60 mins by LC-MS/MS analysis; format: ADME, microsome; conditions: 1 h
In short: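 Liver microsomes, 0.33 mg/mL microsomal protein, with an NADP+-regenerating system. Test article at 0.1 µM, incubated at 37°C. Samples were taken at 0, 7, 17, 30 and 60 min, and parent compound was measured by MS. Half-life, intrinsic clearance (ml/min/g protein) and MF (%) are derived from parent loss.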

Escherichia coli [20] = test: Selectivity index, ratio of MIC for against extended-spectrum beta-lactamase producing Escherichia coli isolate 209285 to MIC for extended-spectrum beta-lactamase producing Escherichia coli isolate 209285 in presence of BPL; format: functional
Pseudomonas aeruginosa [21] = test: Selectivity index, ratio of MIC for against IMP-4 producing Pseudomonas aeruginosa isolate 209321 to MIC for against IMP-4 producing Pseudomonas aeruginosa isolate 209321 in presence of BPL; format: functional
Pseudomonas aeruginosa [22] = test: Antibacterial activity against IMP-4 producing Pseudomonas aeruginosa isolate 207272 after 18 hrs by CLSI broth microdilution method; format: functional; conditions: isolate 207272, 18 h
Pseudomonas aeruginosa [23] = test: Antibacterial activity against IMP-4 producing Pseudomonas aeruginosa isolate 207272 after 18 hrs in presence of BPL by CLSI broth microdilution method; format: functional; conditions: isolate 207272, 18 h; in short: as §1
Escherichia coli [24] = test: Selectivity index, ratio of MIC for against Escherichia coli isolate 210737 to MIC for Escherichia coli isolate 210737 in presence of BPL; format: functional
Pseudomonas aeruginosa [25] = test: Selectivity index, ratio of MIC for against IMP-4 producing Pseudomonas aeruginosa isolate 207272 to MIC for against IMP-4 producing Pseudomonas aeruginosa isolate 207272 in presence of BPL; format: functional
Klebsiella pneumoniae [26] = test: Selectivity index, ratio of MIC for against KPC-2 producing Klebsiella pneumoniae isolate 209632 to MIC for against KPC-2 producing Klebsiella pneumoniae isolate 209632 in presence of BPL; format: functional
Klebsiella pneumoniae [27] = test: Selectivity index, ratio of MIC for against KPC-2 producing Klebsiella pneumoniae isolate 212229 to MIC for against KPC-2 producing Klebsiella pneumoniae isolate 212229 in presence of BPL; format: functional
Escherichia coli [28] = test: Antibacterial activity against extended-spectrum beta-lactamase producing Escherichia coli isolate 209285 after 18 hrs by CLSI broth microdilution method; format: functional; conditions: isolate 209285, 18 h
Klebsiella pneumoniae [29] = test: Selectivity index, ratio of MIC for against KPC-2 producing Klebsiella pneumoniae isolate 212232 to MIC for against KPC-2 producing Klebsiella pneumoniae isolate 212232 in presence of BPL; format: functional
Klebsiella pneumoniae [30] = test: Antibacterial activity against KPC-2 producing Klebsiella pneumoniae isolate 212229 after 18 hrs in presence of BPL by CLSI broth microdilution method; format: functional; conditions: isolate 212229, 18 h; in short: as §1
Escherichia coli [31] = test: Antibacterial activity against extended-spectrum beta-lactamase producing Escherichia coli isolate 209285 after 18 hrs in presence of BPL by CLSI broth microdilution method; format: functional; conditions: isolate 209285, 18 h; in short: as §1
Escherichia coli [32] = test: Antibacterial activity against extended-spectrum beta-lactamase producing Escherichia coli isolate 208687 after 18 hrs by CLSI broth microdilution method; format: functional; conditions: isolate 208687, 18 h
Pseudomonas aeruginosa [33] = test: Antibacterial activity against IMP-4 producing Pseudomonas aeruginosa isolate 208247 after 18 hrs in presence of BPL by CLSI broth microdilution method; format: functional; conditions: isolate 208247, 18 h; in short: as §1

MIC (Escherichia coli [1]) [µg/mL] | MIC (Escherichia coli [2]) [µg/mL] | MIC (Klebsiella pneumoniae [3]) [µg/mL] | MIC (Klebsiella pneumoniae [4]) [µg/mL] | MIC (Pseudomonas aeruginosa [5]) [µg/mL] | MIC (Pseudomonas aeruginosa [7]) [µg/mL] | MIC (Klebsiella pneumoniae [10]) [µg/mL] | MIC (Pseudomonas aeruginosa [12]) [µg/mL] | MIC (Pseudomonas aeruginosa [13]) [µg/mL] | MIC (Escherichia coli [14]) [µg/mL] | MIC (Escherichia coli [15]) [µg/mL] | MIC (Klebsiella pneumoniae [16]) [µg/mL] | MIC (Klebsiella pneumoniae [17]) [µg/mL] | half-life at 0.1 µM [18] [h] | CLint [19] [mL/min/g] | SMILES | Selectivity Index (Pseudomonas aeruginosa [6]) | Selectivity Index (Escherichia coli [8]) | Selectivity Index (Escherichia coli [9]) | Selectivity Index (Pseudomonas aeruginosa [11]) | Selectivity Index (Escherichia coli [20]) | also measured
0.25 | 1 (≈ 1.7 µM) | 0.5 | 2 | 4 | 8 | 1 (≈ 1.7 µM) | 8 (≈ 13.6 µM) | 4 (≈ 6.78 µM) | 0.25 (≈ 0.424 µM) | 0.25 | 0.25 | 32 (≈ 54.3 µM) | 10.3 | 3.41 | CC(C)C(O/N=C(\C(=O)N[C@@H]1C(=O)N(S(=O)(=O)O)[C@@H]1COC(N)=O)c1csc(N)n1)c1cc(=O)c(O)cn1O (some centres not stated) | 1 | 2 | 4 | 1 | 4 | Selectivity Index (Pseudomonas aeruginosa [21]): 2; MIC (Pseudomonas aeruginosa [22]): 8 µg/mL (≈ 13.6 µM); MIC (Pseudomonas aeruginosa [23]): 4 µg/mL; Selectivity Index (Escherichia coli [24]): 1; Selectivity Index (Pseudomonas aeruginosa [25]): 2; Selectivity Index (Klebsiella pneumoniae [26]): 4; Selectivity Index (Klebsiella pneumoniae [27]): 4; MIC (Escherichia coli [28]): 0.5 µg/mL (≈ 0.848 µM); Selectivity Index (Klebsiella pneumoniae [29]): 4; MIC (Klebsiella pneumoniae [30]): 0.25 µg/mL; MIC (Escherichia coli [31]): 0.125 µg/mL; MIC (Escherichia coli [32]): 0.5 µg/mL (≈ 0.848 µM); MIC (Pseudomonas aeruginosa [33]): 4 µg/mL
0.25 | 1 (≈ 1.75 µM) | 0.5 | 0.25 | 8 | 16 | 1 (≈ 1.75 µM) | 8 (≈ 14 µM) | 16 (≈ 28 µM) | 0.5 (≈ 0.876 µM) | 0.25 | 0.06 | 2 (≈ 3.51 µM) | 6.25 | 5.59 | CC(C)C(O/N=C(\C(=O)N[C@@H]1C(=O)N(S(=O)(=O)O)C12CCCC2)c1csc(N)n1)c1cc(=O)c(O)cn1O (some centres not stated) | 2 | 2 | 2 | 1 | 1 | Selectivity Index (Pseudomonas aeruginosa [21]): 1; MIC (Pseudomonas aeruginosa [22]): 16 µg/mL (≈ 28 µM); MIC (Pseudomonas aeruginosa [23]): 8 µg/mL; Selectivity Index (Escherichia coli [24]): 8; Selectivity Index (Pseudomonas aeruginosa [25]): 2; Selectivity Index (Klebsiella pneumoniae [26]): 8; Selectivity Index (Klebsiella pneumoniae [27]): 8; MIC (Escherichia coli [28]): 0.5 µg/mL (≈ 0.876 µM); Selectivity Index (Klebsiella pneumoniae [29]): 16; MIC (Klebsiella pneumoniae [30]): 0.125 µg/mL; MIC (Escherichia coli [31]): 0.5 µg/mL; MIC (Escherichia coli [32]): 0.5 µg/mL (≈ 0.876 µM); MIC (Pseudomonas aeruginosa [33]): 8 µg/mL
0.25 | 1 (≈ 1.77 µM) | 0.5 | 4 | 8 | 4 | 0.5 (≈ 0.885 µM) | 8 (≈ 14.2 µM) | 8 (≈ 14.2 µM) | 1 (≈ 1.77 µM) | 0.25 | 0.5 | 32 (≈ 56.6 µM) | 1.2 | 29 | CC(C)C(O/N=C(\C(=O)N[C@@H]1C(=O)N(S(=O)(=O)O)[C@@H]1CCl)c1csc(N)n1)c1cc(=O)c(O)cn1O (some centres not stated) | 1 | 4 | 4 | 2 | 1 | Selectivity Index (Pseudomonas aeruginosa [21]): 1; MIC (Pseudomonas aeruginosa [22]): 8 µg/mL (≈ 14.2 µM); MIC (Pseudomonas aeruginosa [23]): 4 µg/mL; Selectivity Index (Escherichia coli [24]): 4; Selectivity Index (Pseudomonas aeruginosa [25]): 2; Selectivity Index (Klebsiella pneumoniae [26]): 1; Selectivity Index (Klebsiella pneumoniae [27]): 2; MIC (Escherichia coli [28]): 0.5 µg/mL (≈ 0.885 µM); Selectivity Index (Klebsiella pneumoniae [29]): 4; MIC (Klebsiella pneumoniae [30]): 0.25 µg/mL; MIC (Escherichia coli [31]): 0.5 µg/mL; MIC (Escherichia coli [32]): 0.5 µg/mL (≈ 0.885 µM); MIC (Pseudomonas aeruginosa [33]): 8 µg/mL
8 | 16 (≈ 20.9 µM) | 0.25 | 0.25 | 1 | 2 | 2 (≈ 2.61 µM) | 8 (≈ 10.4 µM) | 4 (≈ 5.22 µM) | 16 (≈ 20.9 µM) | 1 | 0.25 | 2 (≈ 2.61 µM) | 1.29 | 27.1 | CC(C)C(O/N=C(\C(=O)N[C@@H]1C(=O)N(S(=O)(=O)O)[C@@H]1Cn1cc(COCc2cc(=O)c(O)cn2O)nn1)c1csc(N)n1)c1cc(=O)c(O)cn1O (some centres not stated) | 1 | 2 | 2 | 4 | 2 | Selectivity Index (Pseudomonas aeruginosa [21]): 2; MIC (Pseudomonas aeruginosa [22]): 16 µg/mL (≈ 20.9 µM); MIC (Pseudomonas aeruginosa [23]): 2 µg/mL; Selectivity Index (Escherichia coli [24]): 2; Selectivity Index (Pseudomonas aeruginosa [25]): 8; Selectivity Index (Klebsiella pneumoniae [26]): 8; Selectivity Index (Klebsiella pneumoniae [27]): 8; MIC (Escherichia coli [28]): 16 µg/mL (≈ 20.9 µM); Selectivity Index (Klebsiella pneumoniae [29]): 8; MIC (Klebsiella pneumoniae [30]): 0.25 µg/mL; MIC (Escherichia coli [31]): 8 µg/mL; MIC (Escherichia coli [32]): 16 µg/mL (≈ 20.9 µM); MIC (Pseudomonas aeruginosa [33]): 4 µg/mL

— ChEMBL document CHEMBL4152188, “Design, synthesis and biological evaluation of C(4) substituted monobactams as antibacterial agents against multidrug-resistant Gram-negative bacteria” (Eur J Med Chem, 2018)
